# Compound activity as filed in PubChem.
# Sampled rows, rich in hits. Any-hit rate of the full collection: about 2.9%.
# UBC9 SUMO inh = inhibitors of human SUMOylation (UBC9); P63279; HTRF SUMOylation assay, SAE1/SAE2 + UBC9, in vitro; inhibition, % at 35 µM; actives 0.36% (n = 290,000); in the data active means inhibition above about 50%, passing the limit was not always enough
# Target sequence (P63279 whole entry, looked up): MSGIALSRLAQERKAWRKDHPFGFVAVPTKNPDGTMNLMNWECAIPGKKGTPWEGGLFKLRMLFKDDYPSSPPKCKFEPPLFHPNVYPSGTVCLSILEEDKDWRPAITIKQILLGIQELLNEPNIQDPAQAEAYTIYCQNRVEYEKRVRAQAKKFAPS
# NALP1 inh = NALP1 inhibition; S. cerevisiae NALP1/ASC/caspase-1 growth, X-gal OD620, 72 h; inhibition, % at 10 µM; actives 0.61% (n = 280,000); AID 2071; in the data active means inhibition mostly above about 24%, no sharp cut-off; inactive means mostly below about 32%
# SUMO Mot1 rescue = blocks SUMOylation pathway, rescuing yeast Mot1-301 growth; S. cerevisiae Mot1-301 growth rescue, ATP luminescence, 38.5C; percent above DMSO median, 100 means doubled; growth rescue, % at 18.8 µM; AID 2716; actives 1% (n = 320,000);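 active means every valid replicate shows activation above 250% relative to neutral control wells; inactive means the rest, any valid replicate at or below 250%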;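 further: OY570 slx delta 5 strain wells were the positive control but not used for scaling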
# IMP-1 inhibitor = inhibitors of Pseudomonas aeruginosa IMP-1 metallo-beta-lactamase | inhibition, % at 5.6 µM | actives 0.45% (n = 290,000) | purified IMP-1, nitrocefin hydrolysis, epi-absorbance fluorescence;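 active means inhibition above the mean plus 3 SD of all compounds in the same screening run, cut at about 4.5% in these data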;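 further: 0% = IMP-1 with DMSO and 100% = DMSO wells lacking enzyme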
#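 System: purified recombinant IMP-1 beta-lactamase. Medium: Zinc- and detergent-supplemented HEPES buffer, pH 7.1. Compound: one 5.6 µM dose […]. Schedule: 15 min preincubation plus 25 min reaction at 25 °C. Technique: Epi-absorbance fluorescence, 480 nm excitation, 530 nm emission.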
# VIM-2 inh = inhibitors of Pseudomonas aeruginosa VIM-2 metallo-beta-lactamase. inhibition, % at 5.6 µM. purified VIM-2, nitrocefin hydrolysis, epi-absorbance fluorescence. actives 0.89% (n = 290,000);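 active means inhibition above the mean of all tested compounds plus 3 SD, cutoff set per screening run, cut at about 7.5% in these data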;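 further: red hydrolysis product quenches plate fluorescence so inhibitors raise well fluorescence; 0% = enzyme with DMSO and 100% = DMSO without enzyme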
# FID counter = displaces DNA intercalator in HCV helicase counter-screen. AID 1845. inhibition, % at 7.9 µM. actives 0.17% (n = 290,000). DNA fluorescent intercalator displacement, fluorescence; in the data active means inhibition above about 37%;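 further: 0% = vehicle and 100% = reference compound; higher means more ethidium bromide displaced from hairpin DNA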
# Yeast Mot1 SUMO = inhibits SUMO pathway, affecting Mot1-301 yeast growth. 2,300 tested, under 10 active. S. cerevisiae Mot1-301 galactose growth, ATP luminescence, 24 h; -100 = growth of slx-deleted rescue strain. shares compounds with SUMO Mot1 rescue. growth activity, percent, % at 42 µM;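 active means Signal drops as the depositor expects, and the fitted half-maximal dose is no more than ten times the top valid tested dose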;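 further: more negative values mean stronger growth rescue toward the control strain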
# Numbers without * were called inactive; / = no result given; + = active, no number; [ ] = another dose, or the depositor's remark.
SMILES,UBC9 SUMO inh,NALP1 inh,SUMO Mot1 rescue,IMP-1 inhibitor,VIM-2 inh,FID counter,Yeast Mot1 SUMO
Cc1ccc(-c2nn(-c3ccccc3)cc2C(=O)N2CCN(c3ccccn3)CC2)cc1,2,3,596*,-1,-3,-14,1
COC(=O)Cn1cnc2scc(-c3ccc(C)cc3)c2c1=O,5,18,28,-2,0,-12,/
CCOC(=O)C(NC(=O)c1ccc(OC)cc1)(N1CCOCC1)C(F)(F)F (centres undefined),2,-2,-7,-5,-3,2,/
C=CCN(CC=C)C(=O)COC(=O)c1ccc(Sc2ncn[nH]2)c([N+](=O)[O-])c1,7,15,-5,0,0,3,/
N#C/C(=C\Nc1ccc2c(c1)OCCO2)c1nc2ccccc2[nH]1,-1,11,935*,0,-4,-1,-1
Cc1ccc(S(=O)(=O)NCC(=O)OCC(=O)c2ccc(Br)s2)cc1,-1,14,747*,-1,-2,-9,0
CC1=CC(C)(C)N2C(=O)C3(NCCc4c3[nH]c3ccccc43)c3cc(C)cc1c32 (centres undefined),5,/,506*,-2,-2,-15,0
CS(=O)(=O)N(CC(=O)NCCSCc1ccccc1)c1ccc2c(c1)OCO2,16,-8,+,-3,-4,-29,0
COc1ccc(C2NC(=O)c3ccccc3O2)cc1 (centres undefined),-14,5,529*,-3,-1,-6,0
CCCCn1nc(C(=O)Nc2ccccc2N2CCCC2)c2ccccc2c1=O,/,/,-3,/,/,/,/
CS(=O)(=O)N(CC(=O)Nc1ccccc1C(=O)N1CCCC1)c1ccc2c(c1)OCO2,-20,7,822*,-3,-2,-8,0
O=C(NCCc1nnc2ccc(N3CCCC3)nn12)c1ccccc1,12,13,-10,-5,0,-15,/
Cc1ccc2cc(CCNC(=O)CCCc3ccccc3)c(=O)[nH]c2c1C,12,15,263,-2,-3,-35,/
CCOc1ccc(S(=O)(=O)N2CCC(C(=O)NCc3ccccn3)CC2)cc1,-8,5,75,-4,-1,-19,/
CSc1ccccc1-n1nnnc1SCC(=O)Nc1cc(C)ccc1C,3,10,7,-3,-5,-22,/
CCOC(=O)N1CCN(C(=O)c2ccccc2-c2ccccc2)CC1,-6,11,436*,-1,-1,-24,0
OC1CN=C2CCCc3c2n(c2ccc(Cl)cc32)C1 (centres undefined),9,9,368*,-3,-2,3,0
COc1cc(CNCCc2ccc(S(N)(=O)=O)cc2)ccc1OCc1ccc(Cl)cc1,-8,8,12,-2,-3,20,/
COc1ccc(N2C(=O)CSC23CCCCC3)cc1,6,-68,+,-7,-2,-17,1
Brc1ccc(-c2csc(-c3ccncc3)n2)cc1,-2,24,245,-2,-3,0,/
COc1c(Br)cc(/C=N/n2c(-c3ccccc3)n[nH]c2=S)c(O)c1Br,4,-10,-22,-1,0,0,/
CC1CCC(C(C)C)C(OC(=O)COC(=O)c2cccn2C)C1 (centres undefined),4,14,377*,0,2,-4,0
COC(=O)CSc1ccc(S(=O)(=O)N2CCCCCC2)cc1[N+](=O)[O-],0,-6,520*,-3,-3,4,1
COc1cccc(CN(C)C(=O)C2CCC(=O)N(Cc3cccc(F)c3)C2)c1 (centres undefined),10,-7,722*,-1,-1,-34,-1
O=C(O)/C=C\C(=O)NC1CCCCC1,-11,32,509*,-1,-1,2,1
SMILES,UBC9 SUMO inh,NALP1 inh,SUMO Mot1 rescue,IMP-1 inhibitor,VIM-2 inh,FID counter,Yeast Mot1 SUMO
CCSc1nc2ccccc2c(=O)n1C1CCOC(C)(C)C1 (centres undefined),12,-4,545*,-1,-3,-10,0
O=C1CSC(=S)N1/N=C/C=C/c1ccccc1,-32,14,200,0,-3,-41,/
CCC(CO)NC(=O)c1ccc(-c2nn(C)c(=O)c3ccccc23)cc1 (centres undefined),25,-5,-16,-4,3,-8,/
CC(C)NC(=O)c1nn2c(C(F)(F)F)cc(-c3ccco3)nc2c1Cl,10,-15,-3,-3,-1,0,/
Cc1ccc2nc(N/N=C/c3ccccc3F)nc(-c3ccccc3)c2c1,0,38,473*,-5,-1,-9,0
CO/N=C/c1ccc(Oc2ccc(C)cc2)nc1,11,1,495*,-1,-1,1,0
CCc1cccc(CC)c1NC(=O)C(CC)Sc1nc2ccncc2[nH]1 (centres undefined),3,-3,-14,-5,-3,-23,/
O=C(CSc1nc2[nH]ncc2c(=O)n1-c1ccccc1)c1ccc2c(c1)OCCO2,12,-5,-6,0,-1,-16,/
Cc1nc2ccc(NC(=O)c3ccc(S(=O)(=O)N4CCOCC4)cc3)cc2s1,13,40,+,-6,-2,-9,0
Cc1c(NC(=O)C(C)Sc2nnc(-c3ccccc3)o2)c(=O)n(-c2ccccc2)n1C (centres undefined),8,4,373*,3,0,2,0
O=C(CCS(=O)(=O)c1ccc(Br)s1)NCc1ccccc1,10,9,737*,-3,-4,0,-1
O=C(COC(=O)CSc1ccccc1)NCCNC(=O)COC(=O)CSc1ccccc1,/,/,9,/,/,/,/
CCc1cc2c(=O)c(-c3nc4ccccc4n3C)c(C)oc2c(CN2CCOCC2)c1O,29,32,520*,-2,-2,-25,-1
Cc1nc2ccccn2c1C(=O)N/N=C/c1ccccc1,-3,12,-10,-2,-2,-9,/
COc1ccccc1OCC(=O)Nc1sc2c(c1C(=O)NCC1CCCO1)CCC2 (centres undefined),-4,28,3,2,0,-27,/
CCOc1ccc(CN2C(=O)CC(=O)N(S(=O)(=O)c3ccc(OCC)cc3)C2=O)cc1,14,10,8,-2,-1,-29,/
Cc1ccc(NC(=O)CSc2nnc(-c3ccco3)o2)cc1,6,2,/,-1,0,-5,/
CCOC(=O)c1cc(-c2ccccc2)sc1NC(=O)C(C)Sc1nnc(N)s1 (centres undefined),-1,27,9,-4,-4,-11,/
CCOc1ccc(C(=O)NCCC(=O)N2CCC3(CC2)NCCc2[nH]cnc23)cc1OCC,/,17,-10,0,-1,2,/
C#CCOCCOCCOCCNc1nc(N2CCN(C(=O)[C@H]([C@@H](C)CC)n3cc([C@@H](N)Cc4ccc(O)cc4)nn3)CC2)nc(N2CCN(C(=O)[C@H](Cc3ccc(O)cc3)n3cc([C@@H](N)CC(C)C)nn3)CC2)n1,-18,5,-3,-3,-4,36,/
